The whole screen tested about 62,000 compounds, of which about 50 (0.08%) were called active. This excerpt belongs to a sample that is enriched for actives. A number with no mark means an inactive call.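 The calls were made as follows: active = inhibition above 30% in each of the two pooled mixtures holding the compound, so the lower value exceeds 30%; inactive = the rest.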
Assay: blockers of serum C3 deposition on LPS – biochemical, ELISA, human serum, orthogonally pooled compounds, primary screen (AID 1235);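 also: 0% = serum in Mg-EGTA without compound and 100% = EDTA serum blank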
Settings: Human serum alternative complement pathway, LPS-coated ELISA, tested in compound mixtures, at 5 µM, active compounds read high
Method in brief: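 Test system: human serum complement alternative pathway, C3 deposition onto LPS / Medium: Mg2+-EGTA GVB++ buffer containing human serum at 1:15 dilution / Probe or stimulus: Plate-bound LPS / Times: 1 h at 37 °C / Signal: ELISA with HRP anti-human C3 antibody, TMB substrate, absorbance 450 nm / Measure: percent inhibition / Repeats: two pool placements per compound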
Work on `CN(C(=O)COc1nnc(-c2cccs2)c(-c2cccs2)n1)c1ccccc1` yielded an inhibition of 7.72%. For `COC(=O)N1CN(C(=O)OC)CN(C(=O)OC)C1`, the inhibition was 4.11%. `COc1ccc(OC)c(S(=O)(=O)Nc2ccccc2F)c1` showed an inhibition of 6.16%. `Cc1cc2c(=O)n(C)c(SCC(=O)c3cc4ccccc4o3)nc2s1` showed an inhibition of 3.24%. `CCOC(=O)c1ccc(N2C(=O)CC(N3CCC(C(=O)OCC)CC3)C2=O)cc1` (centres undefined) showed an inhibition of -0.58%. For `Cc1ccc(OS(=O)Nc2cccc3nccnc23)cc1` (centres undefined), the inhibition was 10%. Work on `COc1ccccc1-c1cc(C(=O)NCCCn2ccnc2)no1` yielded an inhibition of 1.27%. `CCN(CC)c1ccc(C(=O)OCC(=O)c2ccco2)cc1` gave an inhibition of -18.9%. Work on `Cc1ccsc1C(C(=O)NC1CCCCC1)N(C(=O)Cc1cccs1)C1CC1` (centres undefined) yielded an inhibition of -3.39%. Compound `COc1ccccc1CNC(=O)C1CCN(c2nc3ccccc3o2)CC1` has an inhibition of -3.35%. With `O=C(C1CCN(CC2CCCCC2)CC1)N1CCCC1` the inhibition was 4.05%. `CCC1SC2=NCCN2C1(O)c1ccc(Cl)cc1` (centres undefined) showed an inhibition of -4.64%. `CC(C)(O)C#Cc1ccc(C(=O)N2CCC(C(N)=O)(N3CCCCC3)CC2)cc1` showed an inhibition of 0.925%. `O=C(CCCN1C(=O)C2C3C=CC(C3)C2C1=O)N1CCN(c2ccccc2)CC1` (centres undefined) gave an inhibition of 11.5%. With `COc1ccccc1CNC(=O)C1CCN(S(C)(=O)=O)CC1` the inhibition was 35.9% (active). `O=C(Nc1ccc2c(c1)OCCO2)C1CCCN(c2ncccn2)C1` (centres undefined) showed an inhibition of 4.42%. `COc1cc(OC)cc(C(=O)NCCSCc2ccco2)c1` showed an inhibition of 4.01%. Compound `O=C(Cn1nc(C(F)(F)F)c2c1CCC2)NCc1ccc(F)cc1` has an inhibition of -10.2%. Work on `Cc1nc(Nc2ccc3c(c2)OCCO3)c2nnn(Cc3ccccc3Cl)c2n1` yielded an inhibition of 1.64%. `O=C(CSc1n[nH]c(-c2cccnc2)n1)Nc1ccnc2ccccc12` gave an inhibition of -1.01%. With `COC(=O)Cc1c(C)c2ccc(OCC(=O)NCc3ccc4c(c3)OCO4)cc2oc1=O` the inhibition was 4.91%. For `O=C(N1CCOCC1)N(Cc1ccccc1)c1ccccn1`, the inhibition was -5.66%. `FC(F)(F)c1cccc(Nc2ncnc3ccccc23)c1` gave an inhibition of 13.9%. For `Cc1cccc(N(CC(O)CN(C)C)S(=O)(=O)c2ccccc2)c1` (centres undefined), the inhibition was -22.7%. `Cc1ccc(-c2nc(CS(=O)CC(=O)N3CCN(c4ncccn4)CC3)c(C)o2)cc1` (centres undefined) showed an inhibition of 22.7%. `Cc1cc(C(=O)O)c(S(C)(=O)=O)s1` showed an inhibition of 21.7%. `CNC(=O)CSc1nnc(CCc2ccccc2)n1-c1ccccc1` showed an inhibition of 5.29%. In the case of `COc1ccccc1CNCc1cccs1`, the inhibition is reported as -3.09%. `CCN(c1ccc2c(c1)OCO2)S(=O)(=O)c1cc(Br)cc2c1N(C(=O)C1CC1)CC2` gave an inhibition of -0.915%. `CCOC(=O)c1[nH]c2ccc(C)cc2c1N=C(C)N(C)C` gave an inhibition of 10.8%. In the case of `CCCCCCn1c(CN2CCCC(C)C2)nc2c1c(=O)n(C)c(=O)n2C` (centres undefined), the inhibition is reported as 8.35%. `COCCNC(=O)c1snc2ccc(Cl)cc12` showed an inhibition of -12.7%. For `COc1ccc(-n2nnc3c(=O)n(CC(=O)N4CCC(Cc5ccccc5)CC4)cnc32)cc1`, the inhibition was 21.3%. With `CNC(=O)C1CC(=O)N(Cc2ccc3c(c2)OCO3)C(=Nc2ccc(F)cc2)S1` (centres undefined) the inhibition was 13%. `CN(C)CC(O)COc1ccc(C(C)(C)c2ccc(OCC(O)CN(C)C)cc2)cc1` (centres undefined) showed an inhibition of 0.48%. With `O=P(O)(CN1CCCCC1)CN1CCCCC1` the inhibition was 8.65%. `Cc1csc(NC(=O)C2CCCN2C(=O)OCC(C)C)n1` (centres undefined) gave an inhibition of -7.74%. With `CC(C)(C)NC(=O)C(c1ccncc1)N(C(=O)CNC(=O)c1ccco1)c1ccc2c(c1)OCO2` (centres undefined) the inhibition was 4.9%. `CCOc1ccc(OCC)c(NC(=O)C2CCN(S(=O)(=O)c3c(C)noc3C)CC2)c1` gave an inhibition of 4.52%. For `O=C(Nc1ccc(S(=O)(=O)N2CCCCC2)cc1)c1cnccn1`, the inhibition was 13.5%. Work on `CN1C(C)(C)CC(NC(=O)CCC(=O)NC2CC(C)(C)N(C)C(C)(C)C2)CC1(C)C` yielded an inhibition of 9.95%. Work on `Cc1occc1C(=O)Nc1nnc(C2CCCCC2)s1` yielded an inhibition of 9.21%. With `COc1cccc(NC(=O)c2ccccc2SC)c1` the inhibition was 12.3%. In the case of `Cc1cc(C)nc(NC(=O)C(C)N2C(=O)c3ccccc3C2=O)n1` (centres undefined), the inhibition is reported as 4.23%. Compound `CCn1ncc(C2=NOC(C(=O)Nc3ccccc3C(=O)OC)C2)c1C` (centres undefined) has an inhibition of 12.4%. Compound `CCN1C(=O)/C(=C\N2CCN(c3cccc(Cl)c3)CC2)SC1=S` has an inhibition of 11.5%. With `O=S(=O)(c1ccc(Sc2nnc3ccccn23)nc1)N1CCOCC1` the inhibition was -7.45%. `COc1ccc(NC(=O)CCNC(=O)Cn2ccc3ccccc3c2=O)c(OC)c1` gave an inhibition of 29.1%. `O=C1C2(c3ccccc3)CN(CCCO)CC1(c1ccccc1)CN(CCCO)C2` gave an inhibition of 0.125%. In the case of `C=C(C)Cn1c(N2CCN(CC)CC2)nc2c1c(=O)[nH]c(=O)n2C`, the inhibition is reported as -2.46%. In the case of `COc1ccc(N(Cc2cc3cc(OC)ccc3[nH]c2=O)S(C)(=O)=O)cc1`, the inhibition is reported as -2.02%. In the case of `COc1cc(Cl)c(C)cc1NC(=O)CSc1nnc(-c2ccco2)n1CC(C)C`, the inhibition is reported as 10.7%. With `CCN(CC)S(=O)(=O)c1ccc2nc(CSc3nnnn3-c3ccc(O)cc3)[nH]c2c1` the inhibition was -3.47%. `O=C(C(Cc1ccccc1)n1cccc1)N1CCN(C2CCCCC2)CC1` (centres undefined) showed an inhibition of 14.7%. Work on `C/C(=N\O)C1(C)N(O)C(C)(C)C(c2ccc(Br)cc2)=[N+]1[O-]` (centres undefined) yielded an inhibition of 0.945%. With `c1ccc(-n2ncc3c2ncn2c(C4CCCCC4)nnc32)cc1` the inhibition was 14.3%. For `Cc1ccc(C)c(N2CCN(S(=O)(=O)c3ccc4c(c3)oc(=O)n4C)CC2)c1`, the inhibition was 3.29%. In the case of `Cc1nn(Cc2ccc(Cl)c(Cl)c2)c(C)c1NC(=O)c1cc(C2CC2)on1`, the inhibition is reported as 14.3%. Compound `COC(=O)C1=C(C)NC2=C(C(=O)c3ccccc32)C1c1ccc(-c2ccc(C(=O)O)cc2)o1` (centres undefined) has an inhibition of 7.73%. `COCCCNC(=O)CSc1nc2ccc(N3CCOCC3)cc2c(=O)n1CCc1ccccc1` gave an inhibition of 22.2%. With `Cc1cc(C)c(C#N)c(SCS(=O)c2ccc(C(C)(C)C)cc2)n1` (centres undefined) the inhibition was 4.51%. `CCCOc1ccccc1-c1nc(SCCC(=O)O)n[nH]1` gave an inhibition of 24%. For `CCCSc1nc2c(c(=O)n(C)c(=O)n2C)n1Cc1ccc(C)cc1`, the inhibition was -3.43%. Work on `C[N+](C)(C)CCNC(=O)c1c(O)c2c([nH]c1=O)CCCC2` yielded an inhibition of 4.27%.

— PubChem BioAssay AID1235 (PCMD, 2008)
